# Reference: PubChem BioAssay
# Activity calls are given as the source filed them.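 How the source made its calls, unless noted: active means viability at or below 10% of carrier control in both of two separate runs; inconclusive means viability at or below 10% in only one of the two runs; inactive means the rest.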
# Experiments:
# [1] = reducers of endogenous Her2 protein level, primary screen, SKBR3 breast tumor cells, AlphaScreen, ATP viability (AID 461;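 active means Her2 level under about 52% in both replicate screens, with viability over 70% of control, limit read from the data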;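 on Her2 level: lower value means less Her2 protein in the cells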;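 on viability: percent of carrier control wells set as 100% viability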); details: 18-24 h, measured here: SKBR3 viability, ATP luminescence, at 10 µM
# [2] = molecular target: Receptor tyrosine-protein kinase erbB-2 (Homo sapiens) (UniProt P04626); experiment: as above; details: 18-24 h, at 10 µM, stronger effect = lower value
# Chain of Receptor tyrosine-protein kinase erbB-2 (Homo sapiens) (P04626 whole entry, looked up): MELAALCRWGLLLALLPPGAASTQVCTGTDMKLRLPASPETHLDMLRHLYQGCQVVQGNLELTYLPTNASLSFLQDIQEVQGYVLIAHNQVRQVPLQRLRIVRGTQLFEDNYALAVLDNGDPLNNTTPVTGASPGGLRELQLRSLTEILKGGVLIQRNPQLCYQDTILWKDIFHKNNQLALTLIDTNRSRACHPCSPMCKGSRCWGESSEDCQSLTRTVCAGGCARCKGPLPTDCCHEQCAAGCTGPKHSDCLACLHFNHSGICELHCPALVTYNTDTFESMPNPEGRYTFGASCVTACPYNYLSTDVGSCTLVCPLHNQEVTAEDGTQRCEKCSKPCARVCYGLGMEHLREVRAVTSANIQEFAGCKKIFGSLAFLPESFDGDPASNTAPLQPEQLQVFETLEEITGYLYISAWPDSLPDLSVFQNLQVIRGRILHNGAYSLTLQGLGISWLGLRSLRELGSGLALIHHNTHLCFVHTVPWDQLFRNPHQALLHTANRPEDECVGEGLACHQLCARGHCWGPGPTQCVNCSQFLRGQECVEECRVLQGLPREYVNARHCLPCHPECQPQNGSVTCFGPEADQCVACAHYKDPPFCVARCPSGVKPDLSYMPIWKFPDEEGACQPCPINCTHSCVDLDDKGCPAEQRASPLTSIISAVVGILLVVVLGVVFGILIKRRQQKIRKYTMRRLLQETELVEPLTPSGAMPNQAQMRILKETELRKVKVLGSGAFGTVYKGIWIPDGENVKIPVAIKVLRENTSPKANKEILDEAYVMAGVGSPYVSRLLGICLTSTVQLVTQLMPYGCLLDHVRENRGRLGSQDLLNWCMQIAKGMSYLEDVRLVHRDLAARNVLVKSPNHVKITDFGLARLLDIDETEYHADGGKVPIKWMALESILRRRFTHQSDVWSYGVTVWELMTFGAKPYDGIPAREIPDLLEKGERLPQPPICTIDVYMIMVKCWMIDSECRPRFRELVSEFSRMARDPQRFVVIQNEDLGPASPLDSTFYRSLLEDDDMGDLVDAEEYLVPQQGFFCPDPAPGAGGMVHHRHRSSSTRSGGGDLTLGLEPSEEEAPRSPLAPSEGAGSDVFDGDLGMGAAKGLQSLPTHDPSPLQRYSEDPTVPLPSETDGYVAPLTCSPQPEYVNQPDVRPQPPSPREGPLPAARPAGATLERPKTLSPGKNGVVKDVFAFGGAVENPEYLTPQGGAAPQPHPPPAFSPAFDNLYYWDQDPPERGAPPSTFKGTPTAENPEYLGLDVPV
# [3] = SK-BR-3 cell growth inhibitors, pilot screen, 24 h, human (AID 572); details: SK-BR-3 viability, CellTiter-Glo luminescence, at 10 µM, stronger effect = lower value;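 further: compound exposure lasted between 18 and 24 h rather than exactly 24 h; 100% = carrier-treated control wells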
# [4] = HUVEC growth inhibition – cell-based, human, primary screen (AID 575;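 active means viability at or below 30% in both replicate assays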;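 further: 100% = median of untreated cell wells with 0.1% DMSO on each plate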); details: HUVEC proliferation, CellTiter-Glo luminescence, 72 h; at 10 µM; stronger effect = lower value
# Summary of the method: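 Assay system: primary human umbilical vein endothelial cells / Buffer or medium: endothelial basal medium with 2% FBS plus growth supplements / Compound dosing: one dose, 10 µM final, 0.1% DMSO / Timing: 72 h treatment at 37 °C / Signal: CTG luminescence / Benchmarks: 32 DMSO-only cell-control wells (high), 32 MePR drug-control wells (low) per plate / Plate: collagen-coated 384-well format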
# [5] = growth inhibitors of H69AR lung tumor, primary screen, human, duplicate replicates (AID 580;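 active means viability at or under a set limit in both replicates, limit being median viability minus 3 SD, cut at about 48% in these data, passing the limit was not always enough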;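 further: 100% = mean luminescence of untreated wells and 0% = no signal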); details: H69AR lung tumor cells viability, ATP luminescence, 72 h; at 10 µM; stronger effect = lower value
# [6] = reversal of MRP1-mediated doxorubicin resistance, pilot screen, H69AR cells, doxorubicin co-treatment (AID 601;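 active means viability loss from added drug above about 55%, and viability with drug at most 40%, in both replicates, limit read from the data, passing the limit was not always enough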); details: CellTiter-Glo, 72 h, at 10 µM; for differential viability (reversal): stronger effect = higher value
# [7] = 384-well plate pilot, post-Golgi transport modulator project, inhibition of yeast transport mutant growth (AID 636; in the data active means inhibition above about 31%); details: absorbance 615 nm, about 18 h, stronger effect = higher value
# [8] = growth suppression of yeast trafficking mutant, preliminary HTS, modulators of trafficking downstream of Golgi apparatus project, 1536-format plate, OD 615 nm (AID 637; in the data active means inhibition above about 30%); details: yeast transport mutant growth, absorbance 615 nm, 18 h; stronger effect = higher value
# [9] = H69AR cells + 2 uM doxorubicin, measured here: viability with 2 uM doxorubicin, stronger effect = lower value
# [10] = H69AR cells, compound alone cytotoxicity
SMILES,viability [1],Her2 level [2],viability [3],viability [4],viability [5],differential viability (reversal) ([6]; H69AR cells + 2 uM doxorubicin),"viability [6, 9]","viability [6, 10]",inhibition [7],inhibition [8]
O=C(c1ccco1)N(Cc1cc2ccccc2[nH]c1=O)C1CCCCC1,98.5%,103% (inactive),98.5% (inactive),91.7% (inactive),95% (inactive),12.9% (inactive),82.1%,95%,0.39% (inactive),-6.35% (inactive)
O=C(OCC#CCSc1nc2ccccc2o1)c1ccco1,112%,84% (inactive),112% (inactive),80.4% (inactive),80.4% (inactive),-1.78% (inactive),82.2%,80.4%,-6.67% (inactive),-7.7% (inactive)
Cc1cc(C)cc(NS(=O)(=O)c2ccc3[nH]cc(C(=O)NCc4ccco4)c(=O)c3c2)c1,97%,87% (inactive),97% (inactive),19% (active),41.1% (active),-35.9% (inactive),77%,41.1%,-5.39% (inactive),1.45% (inactive)
Cc1ccc(S(=O)(=O)N(CC(=O)N2CCC(C(N)=O)CC2)c2cccc(C(F)(F)F)c2)cc1,99.5%,120% (inactive),99.5% (inactive),87.8% (inactive),82.9% (inactive),-6.52% (inactive),89.4%,82.9%,-3.33% (inactive),5% (inactive)
COc1ccc(N(C(=O)c2ccco2)S(=O)(=O)c2cc(OC)ccc2OC)cc1,102%,84.5% (inactive),102% (inactive),81% (inactive),72.2% (inactive),-25.7% (inactive),97.9%,72.2%,-1.84% (inactive),4.17% (inactive)
Cc1cccc2cc(CN(Cc3nnnn3Cc3ccccc3)C3CCCC3)c(=O)[nH]c12,85%,72.5% (inactive),85% (inactive),89.3% (inactive),72.9% (inactive),31.2% (inactive),41.7%,72.9%,-1.18% (inactive),-4.55% (inactive)
CCN(CCCNC(=O)C1CCN(S(=O)(=O)c2cccc3nonc23)CC1)Cc1ccccc1,89%,90% (inactive),89% (inactive),103% (inactive),92.9% (inactive),11.1% (inactive),81.8%,92.9%,-5.39% (inactive),2.5% (inactive)
C=CCN1C(=O)C2(C(C#N)=C(N)Oc3n[nH]c(CCC)c32)c2ccccc21 (stereo not given),108%,103% (inactive),108% (inactive),100% (inactive),87.8% (inactive),2.95% (inactive),84.8%,87.8%,-4.55% (inactive),0% (inactive)
CCOc1ccc(CNC(=O)C2CCCN(S(C)(=O)=O)C2)cc1OC (stereo not given),77%,133% (inactive),77% (inactive),102% (inactive),98.8% (inactive),7.88% (inactive),90.9%,98.8%,-1.67% (inactive),0.17% (inactive)
CCOc1cc(C2C(C(=O)OC(C)C)=C(C)N=C3SCCC(=O)N32)ccc1OC(C)=O (stereo not given),93%,78.5% (inactive),93% (inactive),96.5% (inactive),93.3% (inactive),3.33% (inactive),89.9%,93.3%,-2.89% (inactive),2.18% (inactive)
COc1ccc(OC(C)C(=O)N2CC(C)OC(C)C2)cc1 (stereo not given),100%,102% (inactive),100% (inactive),97.3% (inactive),100% (inactive),-1.02% (inactive),101%,100%,-5% (inactive),0.16% (inactive)
CCOC(=O)c1c(-c2ccc(C)o2)csc1NC(=O)COC(=O)c1cccs1,93%,87.5% (inactive),93% (inactive),69.3% (inactive),84.4% (inactive),5.23% (inactive),79.2%,84.4%,1.3% (inactive),-3.77% (inactive)
Cc1cc(C(=O)NCCCc2ccccc2)no1,100%,86% (inactive),100% (inactive),91.4% (inactive),107% (inactive),18.6% (inactive),88.7%,107%,-5% (inactive),-2.83% (inactive)
Cc1ccc(OC(=O)NC2CCS(=O)(=O)C2)cc1C (stereo not given),108%,95% (inactive),108% (inactive),103% (inactive),95.3% (inactive),2.59% (inactive),92.7%,95.3%,-2.11% (inactive),6.23% (inactive)
OCc1nc2ccccc2n1CC(O)Cn1ccc2ccccc21 (stereo not given),97.5%,116% (inactive),97.5% (inactive),69.6% (inactive),85.2% (inactive),-15.4% (inactive),101%,85.2%,-1.97% (inactive),8.36% (inactive)
c1ccc(CCn2nnnc2CN2CCN(C3CCCC3)CC2)cc1,97.5%,95% (inactive),97.5% (inactive),109% (inactive),107% (inactive),19.1% (inactive),87.5%,107%,2.03% (inactive),-6.51% (inactive)
